The term inhibition denotes the percentage by which the read-out fell short of the control. For orientation: IC50 means the point on the concentration scale where inhibition reaches its midpoint.

Assay [1] concerns the target T1, Mitogen-activated protein kinase 13 (Homo sapiens) (UniProt O15264).
T1 sequence (whole entry): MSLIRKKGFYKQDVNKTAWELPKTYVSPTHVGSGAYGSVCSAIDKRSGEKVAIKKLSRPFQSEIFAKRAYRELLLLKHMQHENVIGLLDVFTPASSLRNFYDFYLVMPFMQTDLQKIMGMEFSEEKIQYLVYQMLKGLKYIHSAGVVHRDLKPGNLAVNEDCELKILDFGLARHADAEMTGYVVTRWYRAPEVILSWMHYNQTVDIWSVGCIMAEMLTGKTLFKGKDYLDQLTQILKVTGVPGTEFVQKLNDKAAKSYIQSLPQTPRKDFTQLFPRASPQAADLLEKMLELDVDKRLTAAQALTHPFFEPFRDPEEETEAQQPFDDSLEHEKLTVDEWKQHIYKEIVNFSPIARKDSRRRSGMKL
The assay can be described thus: Inhibition of p38delta (unknown origin) at 30 uM by microfluidic mobility shift assay relative to control. Put shortly: (§1)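 Single-point screen against a 24-kinase panel in a commercial microfluidic assay format. Compounds were tested at 30 µM, with ATP at approximately the Km,[ATP] of each enzyme. H-89 was included on each assay plate as an internal control.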

For assay [2], the target named is Mitogen-activated protein kinase 1 (Homo sapiens, UniProt P28482). The assay is described as follows: Inhibition of MAPK2 (unknown origin) at 30 uM by microfluidic mobility shift assay relative to control. Put shortly:
(§2)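 Single-point screen at 30 µM test compound across a 24-kinase panel in a microfluidic assay format. ATP was set near each enzyme's Km,[ATP]. […] The pan-AGC inhibitor H-89 served as an internal control on every assay plate.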

Assay [3] addresses Serine/threonine-protein kinase MARK2 (Homo sapiens) (UniProt Q7KZI7). The assay can be described thus: Inhibition of MARK2 (unknown origin) at 30 uM by microfluidic mobility shift assay relative to control. In short, it runs like this: as §2
The target of assay [4] is Protein kinase C gamma type (Homo sapiens) (UniProt P05129). The assay can be described thus: Inhibition of PKCgamma (unknown origin) at 30 uM by microfluidic mobility shift assay relative to control. In short, it runs like this:
as §1

Assay [5] deals with Calcium/calmodulin-dependent protein kinase type II subunit beta (Homo sapiens) (UniProt Q13554). The assay can be described thus: Inhibition of CAMK2beta (unknown origin) at 30 uM by microfluidic mobility shift assay relative to control. Put shortly:
as §2

Assay [6] addresses T2, Testis-specific serine/threonine-protein kinase 1 (Homo sapiens) (UniProt Q9BXA7).
T2 sequence (whole entry): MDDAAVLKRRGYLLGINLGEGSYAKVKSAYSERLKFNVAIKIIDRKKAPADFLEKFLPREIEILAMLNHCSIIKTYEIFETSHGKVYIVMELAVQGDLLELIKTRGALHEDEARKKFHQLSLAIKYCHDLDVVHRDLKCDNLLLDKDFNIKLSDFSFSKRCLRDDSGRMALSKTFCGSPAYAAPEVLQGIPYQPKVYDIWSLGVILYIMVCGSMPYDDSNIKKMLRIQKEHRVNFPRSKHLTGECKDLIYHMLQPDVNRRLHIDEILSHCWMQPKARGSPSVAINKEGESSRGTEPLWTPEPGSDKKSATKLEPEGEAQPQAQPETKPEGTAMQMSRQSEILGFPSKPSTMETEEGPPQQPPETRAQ
The assay is described as follows: Inhibition of TSSK1 (unknown origin) at 30 uM by microfluidic mobility shift assay relative to control. Put shortly: as §1

The subject of assay [7] is Tyrosine-protein kinase ABL1 (Homo sapiens), P00519 [Q252H]. The assay is described as follows: Inhibition of ABL Q252H mutant (unknown origin) at 30 uM by microfluidic mobility shift assay relative to control. In kind it is protein assay. In short, it runs like this:
as §2

For assay [8], the target named is Fibroblast growth factor receptor 1 (Homo sapiens) (UniProt P11362). The assay can be described thus: Inhibition of FGFR1 (unknown origin) at 30 uM by microfluidic mobility shift assay relative to control. In short, it runs like this: as §2
Assay [9] deals with T3, Testis-specific serine/threonine-protein kinase 2 (Homo sapiens) (UniProt Q96PF2).
T3 sequence (whole entry): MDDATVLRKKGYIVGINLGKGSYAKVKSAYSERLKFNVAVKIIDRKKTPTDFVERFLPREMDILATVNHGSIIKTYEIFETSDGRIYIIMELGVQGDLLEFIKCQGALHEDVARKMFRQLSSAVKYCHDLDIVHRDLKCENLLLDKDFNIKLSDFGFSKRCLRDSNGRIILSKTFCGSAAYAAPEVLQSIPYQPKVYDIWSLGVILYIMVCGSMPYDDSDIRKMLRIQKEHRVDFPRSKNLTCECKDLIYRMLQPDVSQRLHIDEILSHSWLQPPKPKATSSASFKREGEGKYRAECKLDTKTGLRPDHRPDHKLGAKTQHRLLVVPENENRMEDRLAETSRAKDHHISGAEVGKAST
The assay is described as follows: Inhibition of TSSK2 (unknown origin) at 30 uM by microfluidic mobility shift assay relative to control. In short, it runs like this:
as §1

Assay [10] addresses T4, Serine/threonine-protein kinase Chk1 (Homo sapiens, UniProt O14757).
T4 sequence (O14757 whole entry): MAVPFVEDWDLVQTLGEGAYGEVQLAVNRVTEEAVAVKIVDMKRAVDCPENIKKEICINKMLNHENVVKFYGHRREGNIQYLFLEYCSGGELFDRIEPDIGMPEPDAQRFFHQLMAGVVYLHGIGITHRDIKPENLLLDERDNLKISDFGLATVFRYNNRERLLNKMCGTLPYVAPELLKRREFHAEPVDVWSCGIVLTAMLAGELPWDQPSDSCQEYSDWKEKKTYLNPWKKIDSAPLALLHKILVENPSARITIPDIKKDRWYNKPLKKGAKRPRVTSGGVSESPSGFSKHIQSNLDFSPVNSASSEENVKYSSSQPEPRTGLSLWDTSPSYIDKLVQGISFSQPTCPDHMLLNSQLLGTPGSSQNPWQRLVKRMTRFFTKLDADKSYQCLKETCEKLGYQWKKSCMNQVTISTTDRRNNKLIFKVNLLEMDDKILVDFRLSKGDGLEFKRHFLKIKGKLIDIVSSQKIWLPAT
The assay can be described thus: Inhibition of CHK1 (unknown origin) by Z'-Lyte assay. In short, it runs like this:
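CHK1 IC50 was obtained by titration in the Z'-Lyte assay format, run as an outsourced screening service.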

Molecules are shown by their SMILES.

Chain of Mitogen-activated protein kinase 1 (P28482 whole entry): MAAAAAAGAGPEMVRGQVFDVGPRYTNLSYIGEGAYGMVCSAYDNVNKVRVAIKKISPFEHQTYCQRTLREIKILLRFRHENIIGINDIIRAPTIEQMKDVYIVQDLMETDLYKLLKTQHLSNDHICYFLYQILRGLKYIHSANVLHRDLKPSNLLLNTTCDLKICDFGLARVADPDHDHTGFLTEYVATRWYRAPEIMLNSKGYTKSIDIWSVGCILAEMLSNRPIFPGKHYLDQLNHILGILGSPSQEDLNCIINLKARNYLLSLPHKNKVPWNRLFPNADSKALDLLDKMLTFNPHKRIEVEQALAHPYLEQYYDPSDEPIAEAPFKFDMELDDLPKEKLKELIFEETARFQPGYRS
Chain of Serine/threonine-protein kinase MARK2 (Homo sapiens) (Q7KZI7 whole entry): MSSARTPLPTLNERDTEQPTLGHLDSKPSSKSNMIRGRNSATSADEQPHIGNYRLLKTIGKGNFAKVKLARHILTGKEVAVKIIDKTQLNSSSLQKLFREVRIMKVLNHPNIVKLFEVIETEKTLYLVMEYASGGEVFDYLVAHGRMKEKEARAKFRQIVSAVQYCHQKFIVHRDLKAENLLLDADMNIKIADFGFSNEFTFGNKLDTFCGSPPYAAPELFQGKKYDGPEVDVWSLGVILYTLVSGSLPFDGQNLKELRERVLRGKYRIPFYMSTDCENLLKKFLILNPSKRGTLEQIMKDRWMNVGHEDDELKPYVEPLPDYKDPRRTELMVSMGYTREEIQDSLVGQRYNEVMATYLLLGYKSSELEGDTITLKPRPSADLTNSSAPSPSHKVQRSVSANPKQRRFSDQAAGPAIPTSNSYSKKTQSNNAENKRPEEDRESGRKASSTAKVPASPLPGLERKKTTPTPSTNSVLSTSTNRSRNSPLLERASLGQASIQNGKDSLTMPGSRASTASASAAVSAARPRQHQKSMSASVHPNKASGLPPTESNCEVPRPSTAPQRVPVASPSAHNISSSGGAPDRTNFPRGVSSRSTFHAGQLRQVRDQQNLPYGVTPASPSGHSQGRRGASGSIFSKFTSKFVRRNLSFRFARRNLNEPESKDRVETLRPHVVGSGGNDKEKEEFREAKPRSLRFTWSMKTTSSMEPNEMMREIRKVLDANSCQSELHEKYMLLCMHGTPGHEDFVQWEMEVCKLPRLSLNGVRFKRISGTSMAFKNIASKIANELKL
Chain of Calcium/calmodulin-dependent protein kinase type II subunit beta (Homo sapiens) (Q13554 whole entry): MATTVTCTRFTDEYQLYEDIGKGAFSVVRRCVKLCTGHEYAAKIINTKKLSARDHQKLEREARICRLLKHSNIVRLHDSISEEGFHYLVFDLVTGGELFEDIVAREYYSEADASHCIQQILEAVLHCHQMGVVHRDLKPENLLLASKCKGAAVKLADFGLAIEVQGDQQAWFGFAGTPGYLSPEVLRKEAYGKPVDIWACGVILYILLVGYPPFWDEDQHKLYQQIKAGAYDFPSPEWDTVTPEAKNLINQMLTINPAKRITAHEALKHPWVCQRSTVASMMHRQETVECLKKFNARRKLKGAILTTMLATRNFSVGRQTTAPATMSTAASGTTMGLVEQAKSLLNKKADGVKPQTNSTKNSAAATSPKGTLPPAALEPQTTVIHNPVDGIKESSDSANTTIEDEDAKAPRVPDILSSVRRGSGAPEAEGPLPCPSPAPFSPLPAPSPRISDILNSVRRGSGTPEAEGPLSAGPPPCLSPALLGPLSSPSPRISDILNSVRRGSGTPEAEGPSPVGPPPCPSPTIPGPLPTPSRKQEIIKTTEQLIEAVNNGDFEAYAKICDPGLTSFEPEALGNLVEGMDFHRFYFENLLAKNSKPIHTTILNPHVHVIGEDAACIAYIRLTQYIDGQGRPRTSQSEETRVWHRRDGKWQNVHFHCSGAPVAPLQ
Chain of Fibroblast growth factor receptor 1 (Homo sapiens) (P11362 22-822 limits assumed): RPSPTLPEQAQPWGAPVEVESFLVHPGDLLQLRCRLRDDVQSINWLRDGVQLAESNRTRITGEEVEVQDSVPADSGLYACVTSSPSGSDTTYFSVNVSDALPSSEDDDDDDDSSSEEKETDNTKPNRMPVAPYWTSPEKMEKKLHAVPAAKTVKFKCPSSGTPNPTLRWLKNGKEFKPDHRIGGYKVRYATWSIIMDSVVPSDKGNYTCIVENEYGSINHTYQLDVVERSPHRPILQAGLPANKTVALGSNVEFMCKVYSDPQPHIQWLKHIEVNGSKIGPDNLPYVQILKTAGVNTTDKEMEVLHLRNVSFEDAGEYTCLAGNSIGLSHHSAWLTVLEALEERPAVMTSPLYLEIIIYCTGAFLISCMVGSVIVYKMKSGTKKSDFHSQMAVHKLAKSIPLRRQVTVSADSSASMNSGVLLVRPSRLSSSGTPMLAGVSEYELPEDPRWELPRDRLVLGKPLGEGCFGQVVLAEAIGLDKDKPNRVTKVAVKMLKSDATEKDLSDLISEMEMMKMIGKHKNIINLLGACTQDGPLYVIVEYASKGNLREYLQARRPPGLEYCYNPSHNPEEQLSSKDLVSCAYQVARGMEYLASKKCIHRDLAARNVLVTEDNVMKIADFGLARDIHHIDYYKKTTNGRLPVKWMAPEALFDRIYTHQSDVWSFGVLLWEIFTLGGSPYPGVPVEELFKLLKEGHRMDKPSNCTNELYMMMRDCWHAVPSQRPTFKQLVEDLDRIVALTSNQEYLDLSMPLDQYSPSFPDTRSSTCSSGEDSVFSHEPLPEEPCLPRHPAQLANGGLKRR

`c1ccc(C2CCNC3(CCN(c4ncnc5[nH]cnc45)CC3)C2)cc1` (racemic): the inhibition in [1] came out at 7%; in [2], 9%; in assay [3] it was 72%; in assay [4], 77%; in [5], 32%; in assay [6], 99%. Besides, the inhibition was 30% in assay [7], 27% in [8] and 25% in [9].
In assay [10], `O=S(=O)(c1cccc2cnccc12)N1CCCC2(CCCNC2)C1` (stereo not given) yielded an IC50 of 12.8 µM.
Take `c1nc(N2CCC3(CCCNC3)CC2)c2nc[nH]c2n1`: the IC50 in assay [10] is 1.8 µM.
For the compound `c1ccc(CC2CCC3(CCN(c4ncnc5[nH]cnc45)CC3)NC2)cc1` (racemic), the inhibition came to 4% in assay [1]; 15% in [2]; 47% in assay [3]; 53% in assay [4]; 17% in [5]; 65% in assay [6]. For the same compound, the inhibition came out at 30% in assay [7], 42% in assay [8] and 7% in [9].
`c1nc(N2CCC3(CCCCN3)CC2)c2nc[nH]c2n1`: the IC50 in assay [10] is 18 µM.
Take `c1ccc(CC2CCNC3(CCN(c4ncnc5[nH]cnc45)CC3)C2)cc1` (racemic): the inhibition in [1] is 23%; in [2], 6%; in [3] it was 60%; in assay [4] it was 86%; in [5] it was 29%; in [6], 97%. The inhibition is 12% in assay [7], 44% in [8] and 32% in assay [9].
